The results in this text go back to ChEMBL document CHEMBL4196175, “First SAR Study for Overriding NRAS Mutant Driven Acute Myeloid Leukemia” (J Med Chem, 2018).

Activity calls are given as the source filed them. No cut-off for these calls is given here. Where only a bound is given, the exact number is not on record here.

Data set [1] can be described thus: Half life in mouse at 10 mg/kg, po. Type of data set: ADME, organism-based. The following applies: in vivo.
Data set [2] deals with OCI-AML-3. The experiment in a line: Antileukemic activity against human OCI-AML3 cells harboring NRAS-Q61L mutant xenografted in immunodeficient mouse assessed as tumor volume at 25 mg/kg/day, po qd administered on day 21 post implantation measured on day 20 post dose (reference value: 100%). Format: functional.
The target in data set [3] is Cytoplasmic tyrosine-protein kinase BMX (Homo sapiens) (UniProt P51813). The following applies: 1 uM.
Data set [4] relates to BaF3. In words: Induction of apoptosis in mouse BA/F3 cells expressing NRAS-G12D mutant assessed as increase in cleaved PARP levels at 5 uM after 24 hrs by Western blot analysis. Type of data set: functional, cell-based. The method in brief: (§1)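 Cells treated 24 h with indicated concentrations (1 µM; 5 µM also used in Ba/F3-NRAS-G12D); cleaved PARP, cleaved caspase 3, bcl-2 and MCL1 detected by western blot with actin as loading control.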
In general terms: A western blot detects proteins with antibodies after separation by electrophoresis.

The target of data set [5] is Serine/threonine-protein kinase SIK1 (Homo sapiens) (UniProt P57059). The experiment in a line: Inhibition of human SIK1 at 1 uM relative to control.
Data set [6] relates to Mus musculus. In words: Toxicity in immunodeficient mouse allografted with mouse BA/F3 cells harboring NRAS-G12D mutant assessed as body weight loss at 15 to 25 mg/kg/day, po qd administered on day 6 post implantation. Format: organism-based. The following applies: in vivo. In outline:
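Immunodeficient mice were given Ba/F3-NRAS-G12D/luciferase cells by tail-vein injection and then dosed orally once daily, with a vehicle-only cohort as control. Body weight was followed during treatment. The bioluminescence cohorts had n=4 and were treated for 3 weeks.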

Data set [7] concerns OCI-AML-3. In words: Growth inhibition of ACK1/GCK knockdown human OCI-AML3 cells harboring NRAS-Q61L mutant at 0.5 uM after 72 hrs by celltiter-glo assay. Format: functional, cell-based. A general note: ATP-based viability assays read luminescence as a measure of living cells.
Data set [8] addresses Platelet-derived growth factor receptor beta (Homo sapiens) (UniProt P09619). In words: Inhibition of human PDGFRbeta at 1 uM relative to control.
Data set [9] addresses Proto-oncogene tyrosine-protein kinase receptor Ret (Homo sapiens) (UniProt P07949). The experiment in a line: Inhibition of human RET at 1 uM relative to control.
Data set [10] deals with BaF3. In words: Antileukemic activity against mouse BA/F3 cells harboring NRAS-G12D mutant allografted in immunodeficient mouse assessed as median survival time at 25 mg/kg/day, po qd administered on day 6 post implantation (reference value: 23 days). Format: functional.
For data set [11], the target named is Discoidin domain-containing receptor 2 (Homo sapiens) (UniProt Q16832). In words: Inhibition of human DDR2 at 1 uM relative to control.
Data set [12] has as its system OCI-AML-3. In words: Antileukemic activity against human OCI-AML3 cells harboring NRAS-Q61L mutant xenografted in immunodeficient po dosed mouse administered qd on day 21 post implantation measured on day 20 post dose. Format: functional, organism-based. On the technique in general: In xenograft studies the graft and the host belong to different species.
For data set [13], the target named is Serine/threonine-protein kinase A-Raf (Homo sapiens) (UniProt P10398). The experiment in a line: Inhibition of human ARAF at 1 uM relative to control.
Chain of Serine/threonine-protein kinase A-Raf (Homo sapiens) (P10398 whole entry): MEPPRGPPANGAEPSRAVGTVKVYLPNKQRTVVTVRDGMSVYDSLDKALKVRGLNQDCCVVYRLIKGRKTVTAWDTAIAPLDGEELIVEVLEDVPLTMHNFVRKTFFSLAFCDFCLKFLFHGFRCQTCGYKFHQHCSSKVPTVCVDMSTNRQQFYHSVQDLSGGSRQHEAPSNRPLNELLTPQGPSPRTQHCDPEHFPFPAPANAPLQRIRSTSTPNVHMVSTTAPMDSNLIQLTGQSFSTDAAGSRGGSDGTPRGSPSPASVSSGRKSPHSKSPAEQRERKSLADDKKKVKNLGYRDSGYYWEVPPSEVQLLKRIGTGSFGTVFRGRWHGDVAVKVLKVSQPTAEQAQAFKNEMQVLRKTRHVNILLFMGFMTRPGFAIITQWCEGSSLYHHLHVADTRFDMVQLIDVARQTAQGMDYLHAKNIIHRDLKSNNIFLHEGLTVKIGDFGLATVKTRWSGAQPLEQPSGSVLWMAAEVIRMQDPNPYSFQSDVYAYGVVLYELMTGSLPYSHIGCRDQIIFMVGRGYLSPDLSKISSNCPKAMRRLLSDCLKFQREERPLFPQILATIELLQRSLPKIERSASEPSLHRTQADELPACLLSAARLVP
Data set [14] has as its system OCI-AML-3. In words: Antileukemic activity against human OCI-AML3 cells harboring NRAS-Q61L mutant xenografted in immunodeficient mouse assessed as tumor volume at 15 mg/kg/day, po qd administered on day 21 post implantation measured on day 20 post dose (reference value: 100%). Format: functional.
Data set [15] concerns the target Ephrin type-A receptor 1 (Homo sapiens) (UniProt P21709). In words: Inhibition of human EphA1 at 1 uM relative to control.
Data set [16] has as its target Tyrosine-protein kinase JAK2 (Homo sapiens) (UniProt O60674). In words: Inhibition of human JAK2 at 1 uM relative to control.
The subject of data set [17] is BaF3. The experiment in a line: Induction of apoptosis in mouse BA/F3 cells expressing NRAS-G12D mutant assessed as increase in apoptotic cell after 24 hrs by annexin V/propidium iodide staining based FACS analysis. Format: functional. In outline:
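Apoptosis scored by flow cytometry after FITC-annexin V/propidium iodide dual staining following 24 h exposure, at 1 µM or a range of indicated concentrations; three independent experiments, mean with SD, one-way ANOVA.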

Data set [18] in a line: Tmax in mouse at 10 mg/kg, po. Format: ADME, organism-based. Conditions: in vivo.
For data set [19], the target named is Mitogen-activated protein kinase 11 (Homo sapiens) (UniProt Q15759). In words: Inhibition of human P38beta at 1 uM relative to control.
Chain of Mitogen-activated protein kinase 11 (Homo sapiens) (Q15759 whole entry): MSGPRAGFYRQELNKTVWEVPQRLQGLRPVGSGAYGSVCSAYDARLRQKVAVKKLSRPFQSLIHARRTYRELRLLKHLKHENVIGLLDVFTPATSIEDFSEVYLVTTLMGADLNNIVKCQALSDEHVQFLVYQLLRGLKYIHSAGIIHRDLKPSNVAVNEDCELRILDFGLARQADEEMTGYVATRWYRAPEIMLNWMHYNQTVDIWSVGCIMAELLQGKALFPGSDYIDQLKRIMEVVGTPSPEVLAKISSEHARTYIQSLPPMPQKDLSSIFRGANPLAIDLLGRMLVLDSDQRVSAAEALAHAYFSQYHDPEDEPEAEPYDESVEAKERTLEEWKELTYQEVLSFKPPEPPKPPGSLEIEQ
Data set [20] has as its target T1, Mitogen-activated protein kinase kinase kinase kinase 2 (Homo sapiens) (UniProt Q12851).
T1 sequence (whole entry): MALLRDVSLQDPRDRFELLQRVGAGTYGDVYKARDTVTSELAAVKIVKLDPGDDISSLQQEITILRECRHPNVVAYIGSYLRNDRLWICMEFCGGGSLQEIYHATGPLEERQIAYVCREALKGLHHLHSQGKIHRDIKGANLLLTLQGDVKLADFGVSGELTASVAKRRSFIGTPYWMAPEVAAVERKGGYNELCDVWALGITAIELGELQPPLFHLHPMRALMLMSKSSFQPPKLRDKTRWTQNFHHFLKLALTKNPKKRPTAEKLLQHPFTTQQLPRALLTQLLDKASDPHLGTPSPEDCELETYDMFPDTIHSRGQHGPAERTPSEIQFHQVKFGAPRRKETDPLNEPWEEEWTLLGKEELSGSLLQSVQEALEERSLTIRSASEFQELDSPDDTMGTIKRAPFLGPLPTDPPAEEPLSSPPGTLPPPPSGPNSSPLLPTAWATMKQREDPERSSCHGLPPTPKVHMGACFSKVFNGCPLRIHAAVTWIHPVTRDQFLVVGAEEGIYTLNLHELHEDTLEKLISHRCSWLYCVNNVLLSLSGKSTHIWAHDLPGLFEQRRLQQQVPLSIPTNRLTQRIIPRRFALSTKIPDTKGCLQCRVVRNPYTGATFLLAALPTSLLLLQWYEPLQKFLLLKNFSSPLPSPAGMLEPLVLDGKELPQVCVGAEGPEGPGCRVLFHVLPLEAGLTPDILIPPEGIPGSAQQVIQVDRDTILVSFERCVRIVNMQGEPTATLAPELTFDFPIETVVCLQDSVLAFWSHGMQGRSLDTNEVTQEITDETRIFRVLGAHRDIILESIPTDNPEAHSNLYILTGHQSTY
Conditions: 1 uM.

Data set [21] deals with BaF3. In words: Antileukemic activity against mouse BA/F3 cells harboring NRAS-G12D mutant/luciferase allografted in immunodeficient mouse at 15 mg/kg/day, po qd administered on day 6 post implantation measured on day 20 post implantation by bioluminescence imaging method. Type of data set: functional. In outline: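 Immunodeficient mice injected via tail vein with Ba/F3-NRAS-G12D/Luc cells, dosed orally once daily (8 or 15 mg/kg/day) or vehicle for 3 weeks, n=4 per cohort; bioluminescence imaged every two days after luciferin 150 mg/kg, quantified by bio-photonic analysis.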

The target in data set [22] is Vascular endothelial growth factor receptor 2 (Homo sapiens) (UniProt P35968). The experiment in a line: Inhibition of human KDR at 1 uM relative to control.
Chain of Vascular endothelial growth factor receptor 2 (Homo sapiens) (P35968 whole entry): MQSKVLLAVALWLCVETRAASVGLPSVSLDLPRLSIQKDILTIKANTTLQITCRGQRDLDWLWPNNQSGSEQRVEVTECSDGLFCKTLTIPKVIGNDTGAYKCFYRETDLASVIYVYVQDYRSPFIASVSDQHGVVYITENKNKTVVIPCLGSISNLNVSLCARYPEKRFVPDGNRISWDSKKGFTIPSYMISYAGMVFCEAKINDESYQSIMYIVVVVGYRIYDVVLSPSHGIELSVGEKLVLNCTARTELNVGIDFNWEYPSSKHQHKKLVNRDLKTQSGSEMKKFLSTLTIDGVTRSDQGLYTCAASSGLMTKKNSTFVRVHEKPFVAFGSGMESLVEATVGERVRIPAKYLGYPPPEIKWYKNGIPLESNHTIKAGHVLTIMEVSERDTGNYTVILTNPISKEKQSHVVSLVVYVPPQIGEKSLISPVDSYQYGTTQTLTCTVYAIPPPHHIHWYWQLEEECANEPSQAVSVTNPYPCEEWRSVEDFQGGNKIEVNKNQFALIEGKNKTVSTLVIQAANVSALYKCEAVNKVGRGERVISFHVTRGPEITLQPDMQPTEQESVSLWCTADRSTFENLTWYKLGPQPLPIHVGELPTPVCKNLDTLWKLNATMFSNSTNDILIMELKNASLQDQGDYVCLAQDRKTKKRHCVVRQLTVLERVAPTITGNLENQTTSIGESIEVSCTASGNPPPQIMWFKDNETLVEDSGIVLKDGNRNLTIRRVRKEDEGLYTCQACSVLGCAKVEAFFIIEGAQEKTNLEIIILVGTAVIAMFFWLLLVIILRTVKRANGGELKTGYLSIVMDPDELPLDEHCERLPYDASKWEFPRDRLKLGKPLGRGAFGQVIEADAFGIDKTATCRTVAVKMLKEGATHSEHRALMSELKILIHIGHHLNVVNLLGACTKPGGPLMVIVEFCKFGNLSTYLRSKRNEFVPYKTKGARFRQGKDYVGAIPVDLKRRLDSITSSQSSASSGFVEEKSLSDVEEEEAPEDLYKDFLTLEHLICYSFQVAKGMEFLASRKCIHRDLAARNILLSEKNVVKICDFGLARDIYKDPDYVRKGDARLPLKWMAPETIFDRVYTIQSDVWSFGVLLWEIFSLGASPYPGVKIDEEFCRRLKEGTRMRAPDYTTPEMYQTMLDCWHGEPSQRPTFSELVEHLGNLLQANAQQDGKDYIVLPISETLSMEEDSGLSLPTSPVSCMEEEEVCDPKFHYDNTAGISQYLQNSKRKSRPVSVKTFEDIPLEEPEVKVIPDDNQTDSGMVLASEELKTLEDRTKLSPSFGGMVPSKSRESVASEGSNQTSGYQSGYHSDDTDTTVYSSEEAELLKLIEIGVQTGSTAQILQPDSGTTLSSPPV
Data set [23] addresses Tyrosine-protein kinase HCK (Homo sapiens) (UniProt P08631). The experiment in a line: Inhibition of human HCK at 1 uM relative to control.
For data set [24], the system named is BaF3. The experiment in a line: Induction of apoptosis in mouse BA/F3 cells expressing NRAS-G12D mutant assessed as decrease in MCL1 levels at 1 uM after 24 hrs by Western blot analysis. Format: functional, cell-based. The method in brief:
as §1

Chain of Proto-oncogene tyrosine-protein kinase receptor Ret (Homo sapiens) (P07949 whole entry): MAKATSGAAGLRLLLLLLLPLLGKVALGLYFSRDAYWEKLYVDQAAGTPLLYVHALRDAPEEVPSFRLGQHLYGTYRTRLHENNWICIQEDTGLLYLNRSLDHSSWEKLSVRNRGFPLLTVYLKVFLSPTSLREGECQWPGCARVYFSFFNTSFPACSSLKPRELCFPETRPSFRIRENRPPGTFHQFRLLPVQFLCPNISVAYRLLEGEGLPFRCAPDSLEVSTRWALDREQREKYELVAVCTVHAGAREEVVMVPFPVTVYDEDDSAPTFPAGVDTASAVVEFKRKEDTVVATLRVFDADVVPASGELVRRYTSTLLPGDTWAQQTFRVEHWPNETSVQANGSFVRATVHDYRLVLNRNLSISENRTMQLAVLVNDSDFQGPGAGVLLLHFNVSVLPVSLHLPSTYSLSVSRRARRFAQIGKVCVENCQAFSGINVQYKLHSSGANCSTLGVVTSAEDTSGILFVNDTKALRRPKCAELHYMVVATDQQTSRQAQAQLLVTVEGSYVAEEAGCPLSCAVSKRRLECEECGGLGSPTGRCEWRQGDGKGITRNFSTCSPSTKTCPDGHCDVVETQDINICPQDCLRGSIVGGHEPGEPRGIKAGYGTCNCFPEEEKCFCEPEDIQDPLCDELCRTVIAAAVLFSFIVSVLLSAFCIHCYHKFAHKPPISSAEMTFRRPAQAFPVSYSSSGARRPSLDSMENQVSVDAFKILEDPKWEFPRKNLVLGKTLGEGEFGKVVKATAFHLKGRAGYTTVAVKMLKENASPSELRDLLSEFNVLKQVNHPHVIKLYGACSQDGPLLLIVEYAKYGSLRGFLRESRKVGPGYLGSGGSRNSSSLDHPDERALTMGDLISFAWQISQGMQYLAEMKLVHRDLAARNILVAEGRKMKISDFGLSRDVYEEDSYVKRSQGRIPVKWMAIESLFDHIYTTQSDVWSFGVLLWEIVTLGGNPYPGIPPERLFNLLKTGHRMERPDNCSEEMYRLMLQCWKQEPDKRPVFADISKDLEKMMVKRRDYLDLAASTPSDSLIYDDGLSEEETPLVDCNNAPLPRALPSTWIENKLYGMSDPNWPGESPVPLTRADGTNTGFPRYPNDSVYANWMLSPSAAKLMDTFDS
Chain of Ephrin type-A receptor 1 (Homo sapiens) (P21709 whole entry): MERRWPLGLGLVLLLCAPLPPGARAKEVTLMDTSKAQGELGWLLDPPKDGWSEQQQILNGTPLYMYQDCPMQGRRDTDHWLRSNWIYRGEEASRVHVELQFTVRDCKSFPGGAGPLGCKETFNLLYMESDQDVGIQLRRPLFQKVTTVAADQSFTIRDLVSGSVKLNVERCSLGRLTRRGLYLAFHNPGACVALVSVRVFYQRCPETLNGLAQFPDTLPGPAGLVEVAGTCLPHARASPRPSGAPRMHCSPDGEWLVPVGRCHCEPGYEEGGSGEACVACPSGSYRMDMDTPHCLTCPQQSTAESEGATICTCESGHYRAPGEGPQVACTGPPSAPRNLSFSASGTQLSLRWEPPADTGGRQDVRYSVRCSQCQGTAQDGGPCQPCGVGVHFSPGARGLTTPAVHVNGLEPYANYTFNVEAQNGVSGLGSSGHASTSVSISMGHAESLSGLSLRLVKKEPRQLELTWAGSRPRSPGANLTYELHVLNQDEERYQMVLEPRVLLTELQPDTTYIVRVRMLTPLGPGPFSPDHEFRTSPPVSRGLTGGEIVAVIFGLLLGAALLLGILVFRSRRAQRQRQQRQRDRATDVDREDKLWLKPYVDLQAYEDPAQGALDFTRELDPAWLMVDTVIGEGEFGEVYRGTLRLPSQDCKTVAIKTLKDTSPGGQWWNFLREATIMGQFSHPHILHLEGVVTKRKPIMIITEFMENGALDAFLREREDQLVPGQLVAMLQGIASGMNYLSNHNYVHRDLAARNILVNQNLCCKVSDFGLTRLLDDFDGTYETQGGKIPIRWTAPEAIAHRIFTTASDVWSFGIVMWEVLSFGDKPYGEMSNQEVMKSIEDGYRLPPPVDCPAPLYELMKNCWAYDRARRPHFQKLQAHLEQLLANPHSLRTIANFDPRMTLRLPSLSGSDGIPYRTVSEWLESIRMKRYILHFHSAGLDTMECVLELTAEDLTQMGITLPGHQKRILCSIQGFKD
Chain of Tyrosine-protein kinase HCK (Homo sapiens) (P08631 2-526 limits assumed): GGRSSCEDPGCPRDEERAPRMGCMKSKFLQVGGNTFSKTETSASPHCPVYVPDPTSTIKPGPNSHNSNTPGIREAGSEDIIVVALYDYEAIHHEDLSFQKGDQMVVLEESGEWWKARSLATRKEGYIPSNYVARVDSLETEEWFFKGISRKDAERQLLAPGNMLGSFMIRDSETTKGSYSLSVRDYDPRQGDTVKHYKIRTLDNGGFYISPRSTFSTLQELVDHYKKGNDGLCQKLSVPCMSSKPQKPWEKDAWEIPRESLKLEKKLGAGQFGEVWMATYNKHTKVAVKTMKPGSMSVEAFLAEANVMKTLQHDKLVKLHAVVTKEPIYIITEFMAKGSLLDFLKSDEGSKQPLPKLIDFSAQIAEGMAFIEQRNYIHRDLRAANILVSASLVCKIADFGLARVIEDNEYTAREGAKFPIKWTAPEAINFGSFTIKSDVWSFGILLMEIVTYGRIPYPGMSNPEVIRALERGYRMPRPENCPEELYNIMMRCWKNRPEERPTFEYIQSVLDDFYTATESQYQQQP

`Cc1ccc(NC(=O)c2cccc(C(F)(F)F)c2)cc1N1Cc2cnc(N)nc2N(C)C1=O`: the half-life (as a rule, the time in which the quantity being followed falls by half) in [1] was 12.4 h. For the same compound, the Activity is 14.9% in data set [2]; “Non-Toxic” in data set [6]; “Dose-dependent effect” in [12]; 41.9% in [14]; “Dose-dependent effect” in [17]; above 50% in data set [21]. Moreover, the inhibition – broadly, how much of the control response was suppressed – is 99.4% in data set [3]; 91.6% in [5]; 98.1% in data set [8]; 98.7% in [9]; 98.1% in [11]; 99% in data set [13]. The inhibition in data set [15] worked out at 90.7%; in data set [16], 94.4%; in data set [19] it was 98%; in data set [20], 93.8%; in [22], 96.4%; in data set [23], 98.9%. Besides, the result in [4] was Active. For the same compound, in data set [7], the “growth inhibition (GI)” value was “Active”. In addition, in [10], the MSD worked out at 35 days. In data set [18], the Tmax (commonly the time at which the peak concentration occurs) was 2.7 h.
Consider `CC(=O)N1CCN(c2ccc(Nc3ncc4c(n3)N(C)C(=O)N(c3cc(NC(=O)c5cccc(C(F)(F)F)c5)ccc3C)C4)cn2)CC1`, for which the result in data set [24] was Active.
